In paper PMC6136146 (Clinical genitourinary cancer, 2018):
“Also recorded” adds a separate entry of the source. Numbered stars: 1 amine (or outer) side, 2 acyl side, 3 side chain; on linkers, the order of the positions; unused ones are H or OH. Square brackets hold non-standard residues; d marks the D form. Side chains are listed from the residue outwards. Peptide text beside a SMILES is read from it. * marks the point of attachment. Ethylenediamine = C(CN[*:2])N[*:1]; Hyp = O=C(O)[C@@H]1C[C@@H](O)CN1; Phg = N[C@H](C(=O)O)c1ccccc1; CO = O=C([*:1])[*:2]; Bn = c1ccc(C*)cc1

What was measured:
[1] = system: mCRPC; settings: no different between the 2 arms; cited from earlier work
[2] = Pasireotide pharmacokinetics, radioimmunoassay with I-125-pasireotide; type: in vivo, human; settings: intramuscular every 28 days
Outline: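 Competitive radioimmunoassay on patient samples: samples or standards incubated with I-125-pasireotide tracer and antiserum; immune complexes captured on anti-rabbit-coated magnetic beads, unbound fraction washed away, bound radioactivity read in gamma counter. Dosing: long-acting IM injection every 28 days at 40, 60 or 80 mg, with docetaxel 75 mg/m2 IV every 21 days and prednisone 5 mg orally twice daily.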

[3] = system: sst2; settings: extremely high affinity compared to octreotide; cited from earlier work
[4] = system: PC3 cells; settings: cited from earlier work
[5] = system: DU145 cells; settings: cited from earlier work
[6] = system: sst1; settings: extremely high affinity compared to octreotide; cited from earlier work
[7] = system: sst5; settings: extremely high affinity compared to octreotide; cited from earlier work
[8] = system: sst3; settings: extremely high affinity compared to octreotide; cited from earlier work
[9] = system: patients with metastatic castrate-resistant prostate cancer (mCRPC); assay: Phase I dose escalation: dose-limiting toxicity, MTD and toxicities; type: in vivo, human
[10] = Docetaxel pharmacokinetics; type: in vivo, human; settings: docetaxel 75 mg/m2 intravenously, coadministration of SOM230; single-agent docetaxel PK not done
[11] = 60 mg dose level, 12 patients evaluated, number of patients

In the case of `C[C@]12CC[C@@H]3c4ccc(OC(=O)N(CCCl)CCCl)cc4CC[C@H]3[C@@H]1CC[C@@H]2O` [estramustine], the “Median OS” value [1] is given as 18 months.

In the case of `NCCCC[C@@H]1NC(=O)[C@@H](Cc2c[nH]c3ccccc23)NC(=O)[C@H](c2ccccc2)NC(=O)[C@@H]2C[C@@H](OC(=O)NCCN)CN2C(=O)[C@H](Cc2ccccc2)NC(=O)[C@H](Cc2ccc(OCc3ccccc3)cc2)NC1=O` [Pasireotide] (cyclo([Hyp]([CO-Ethylenediamine])[Phg][dW]KY(Bn)F)), the “Steady state established in most patients” value [2] is listed as no more than 57 days, the “Binding to sst2” value [3] is listed as “binds” and the “Growth factor secretion in PC3 cells” value [4] is listed as “reduced secretion of stem cell factor and platelet-derived growth factor”. The “Growth factors in DU145 cells” value [5] was “decreased transforming growth factor-β and basic fibroblast growth factor”, the “Binding to sst1” value [6] was “binds” and the “Binding to sst5” value [7] was “binds”. The “Binding to sst3” value [8] was “binds”, the “Dehydration, Grade 1” value [9, 11] was 0 n and the “Dehydration, Grade 2” value [9, 11] was 0 n. For the same compound, the “Dehydration, Grade 3” value [9, 11] was 1 n, the “Dehydration, Grade 4” value [9, 11] was 0 n and the “Diarrhea, Grade 1” value [9, 11] was 2 n. The “Diarrhea, Grade 2” value [9, 11] was 1 n, the “Diarrhea, Grade 3” value [9, 11] was 0 n and the “Diarrhea, Grade 4” value [9, 11] was 0 n. The “Dry Mouth, Grade 1” value [9, 11] was 1 n, the “Dry Mouth, Grade 2” value [9, 11] was 0 n and the “Dry Mouth, Grade 3” value [9, 11] was 0 n. For the same compound, the “Dry Mouth, Grade 4” value [9, 11] was 0 n, the “Electrocardiogram QT Corrected Interval Prolong, Grade 1” value [9, 11] was 0 n and the “Electrocardiogram QT Corrected Interval Prolong, Grade 2” value [9, 11] was 1 n. For the same compound, the “Electrocardiogram QT Corrected Interval Prolong, Grade 3” value [9, 11] was 0 n, the “Electrocardiogram QT Corrected Interval Prolong, Grade 4” value [9, 11] was 0 n and the “Hyperglycemia, Grade 1” value [9, 11] was 0 n. For the same compound, the “Hyperglycemia, Grade 2” value [9, 11] was 0 n, the “Hyperglycemia, Grade 3” value [9, 11] was 3 n and the “Hyperglycemia, Grade 4” value [9, 11] was 0 n. For the same compound, the “Hyperkalemia, Grade 1” value [9, 11] was 0 n, the “Hyperkalemia, Grade 2” value [9, 11] was 1 n and the “Hyperkalemia, Grade 3” value [9, 11] was 0 n. For the same compound, the “Hyperkalemia, Grade 4” value [9, 11] was 0 n, the “Hypertension, Grade 1” value [9, 11] was 0 n and the “Hypertension, Grade 2” value [9, 11] was 0 n. The “Hypertension, Grade 3” value [9, 11] was 2 n, the “Hypertension, Grade 4” value [9, 11] was 0 n and the “Hyponatremia, Grade 1” value [9, 11] was 0 n. For the same compound, the “Hyponatremia, Grade 2” value [9, 11] was 0 n, the “Hyponatremia, Grade 3” value [9, 11] was 1 n and the “Hyponatremia, Grade 4” value [9, 11] was 0 n. The “Hypophosphatemia, Grade 1” value [9, 11] was 0 n, the “Hypophosphatemia, Grade 2” value [9, 11] was 0 n and the “Hypophosphatemia, Grade 3” value [9, 11] was 3 n. The “Hypophosphatemia, Grade 4” value [9, 11] was 0 n, the “Hypotension, Grade 1” value [9, 11] was 0 n and the “Hypotension, Grade 2” value [9, 11] was 0 n. The “Hypotension, Grade 3” value [9, 11] was 1 n, the “Hypotension, Grade 4” value [9, 11] was 0 n and the “Injection Site Reaction, Grade 1” value [9, 11] was 1 n. The “Injection Site Reaction, Grade 2” value [9, 11] was 0 n, the “Injection Site Reaction, Grade 3” value [9, 11] was 0 n and the “Injection Site Reaction, Grade 4” value [9, 11] was 0 n. For the same compound, the “Rash Acneiform, Grade 1” value [9, 11] was 1 n, the “Rash Acneiform, Grade 2” value [9, 11] was 0 n and the “Rash Acneiform, Grade 3” value [9, 11] was 0 n. For the same compound, the “Rash Acneiform, Grade 4” value [9, 11] was 0 n, the “Urinary Frequency, Grade 1” value [9, 11] was 1 n and the “Urinary Frequency, Grade 2” value [9, 11] was 0 n. For the same compound, the “Urinary Frequency, Grade 3” value [9, 11] was 0 n, the “Urinary Frequency, Grade 4” value [9, 11] was 0 n and the “Grade 4 or 5 toxicities” value ([9]; 60 mg dose, twelve patients evaluated) was “None of the patients experienced Grade 4 or 5 toxicities”. The Dose-limiting toxicities observed ([9]; 80-mg dose level of pasireotide) was “Grade 4 hyperglycemia unresponsive to therapy and Grade 4 neutropenia lasting for > 7 days in 1 patient each; also recorded: One patient had Grade 4 amylase elevation and the other had Grade 3 hyperglycemia requiring hospitalization” and the “Hospitalizations because of hyperglycemia probably or definitely related to SOM230” value ([9]; in vivo) was “Three”.

For `CC(=O)O[C@@]12CO[C@@H]1C[C@H](O)[C@@]1(C)C(=O)[C@H](O)C3=C(C)[C@@H](OC(=O)[C@H](O)[C@@H](NC(=O)OC(C)(C)C)c4ccccc4)C[C@@](O)([C@@H](OC(=O)c4ccccc4)[C@H]21)C3(C)C` [Docetaxel], the “Docetaxel clearance compared with the data reported in the literature” value [10] was 3- to 4 fold higher.
